Source: ChEMBL document CHEMBL5329156, “Discovery and development of novel substituted monohydrazides as potent antifungal agents” (RSC Med Chem, 2023)
In brackets after ≈: the same amount, converted by molar mass.

Experiments:
J774.A1 = assay: Cytotoxicity against J774A.1 cells assessed as reduction in cell viability at 31.3 microg/ml; type: toxicity, cell-based; details: mouse, dose 31.3 µg/ml
Method in brief: (§1)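 Cells in DMEM with 10% FBS and 1% Pen/Strep, seeded at 10,000 cells/well and held overnight at 37 °C, 5% CO2. Compounds added at final 31.3-0.12 µg/mL (0.05% DMSO vehicle) for 24 h. Resazurin then added for 6 h; fluorescence read at ex 560/em 590. Triton X-100 1% as positive control; values normalized to vehicle. Run in quadruplicate.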

HEK293 = assay: Cytotoxicity against human HEK-293 cells assessed as reduction in cell viability at 31.3 microg/ml; type: toxicity, cell-based; details: dose 31.3 µg/ml; method in brief: as §1
[Candida] auris [1] = Antifungal activity against Candida auris AR Bank # 381 assessed as fungal growth inhibition by double dilution method; type: functional; details: Candidozyma auris
Method in brief: (§2)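 Broth microdilution after CLSI M27-A3/M38-A2 with minor changes. Single colony grown overnight in YPD at 35 °C, 200 rpm. Compound final range 0.06-31.3 µg/mL; incubated 48 h at 35 °C.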

[Candida] auris [2] = Antifungal activity against Candida auris AR Bank # 382 assessed as fungal growth inhibition by double dilution method; type: functional; details: Candidozyma auris; method in brief: as §2
[Candida] auris [3] = Antifungal activity against Candida auris AR Bank # 383 assessed as fungal growth inhibition by double dilution method; type: functional; details: Candidozyma auris; method in brief: as §2
[Candida] auris [4] = Antifungal activity against Candida auris AR Bank # 384 assessed as fungal growth inhibition by double dilution method; type: functional; details: Candidozyma auris; method in brief: as §2
[Candida] auris [5] = Antifungal activity against Candida auris AR Bank # 385 assessed as fungal growth inhibition by double dilution method; type: functional; details: Candidozyma auris; method in brief: as §2
[Candida] auris [6] = Antifungal activity against Candida auris AR Bank # 386 assessed as fungal growth inhibition by double dilution method; type: functional; details: Candidozyma auris; method in brief: as §2
[Candida] auris [7] = Antifungal activity against Candida auris AR Bank # 387 assessed as fungal growth inhibition by double dilution method; type: functional; details: Candidozyma auris; method in brief: as §2
[Candida] auris [8] = Antifungal activity against Candida auris AR Bank # 388 assessed as fungal growth inhibition by double dilution method; type: functional; details: Candidozyma auris; method in brief: as §2
[Candida] auris [9] = Antifungal activity against Candida auris AR Bank # 389 assessed as fungal growth inhibition by double dilution method; type: functional; details: Candidozyma auris; method in brief: as §2
[Candida] auris [10] = Antifungal activity against Candida auris AR Bank # 390 assessed as fungal growth inhibition by double dilution method; type: functional; details: Candidozyma auris; method in brief: as §2
Candida duobushaemulonii [11] = assay: Antifungal activity against Candida duobushaemulonii AR Bank # 391 assessed as fungal growth inhibition by double dilution method; type: functional; details: Candidozyma duobushaemuli; method in brief: as §2
Candida duobushaemulonii [12] = assay: Antifungal activity against Candida duobushaemulonii AR Bank # 392 assessed as fungal growth inhibition by double dilution method; type: functional; details: Candidozyma duobushaemuli; method in brief: as §2
[Candida] haemuloni [13] = Antifungal activity against Candida haemulonii AR Bank # 393 assessed as fungal growth inhibition by double dilution method; type: functional; details: Candidozyma haemuli; method in brief: as §2
Candida duobushaemulonii [14] = assay: Antifungal activity against Candida duobushaemulonii AR Bank # 394 assessed as fungal growth inhibition by double dilution method; type: functional; details: Candidozyma duobushaemuli; method in brief: as §2
[Candida] haemuloni [15] = Antifungal activity against Candida haemulonii AR Bank # 395 assessed as fungal growth inhibition by double dilution method; type: functional; details: Candidozyma haemuli; method in brief: as §2
Kodamaea ohmeri = assay: Antifungal activity against Kodamaea ohmeri AR Bank # 396 assessed as fungal growth inhibition by double dilution method; type: functional; method in brief: as §2
Pichia kudriavzevii [16] = assay: Antifungal activity against Pichia kudriavzevii AR Bank # 397 assessed as fungal growth inhibition by double dilution method; type: functional; method in brief: as §2
Clavispora lusitaniae = assay: Antifungal activity against Clavispora lusitaniae AR Bank # 398 assessed as fungal growth inhibition by double dilution method; type: functional; method in brief: as §2
Saccharomyces cerevisiae [17] = assay: Antifungal activity against Saccharomyces cerevisiae AR Bank # 399 assessed as fungal growth inhibition by double dilution method; type: functional; method in brief: as §2
Saccharomyces cerevisiae [18] = assay: Antifungal activity against Saccharomyces cerevisiae AR Bank # 400 assessed as fungal growth inhibition by double dilution method; type: functional; method in brief: as §2
Candida albicans [19] = assay: Antifungal activity against Candida albicans ATCC 10231 assessed as fungal growth inhibition by double dilution method; type: functional; method in brief: as §2
Candida albicans [20] = assay: Antifungal activity against Candida albicans ATCC 64124 assessed as fungal growth inhibition by double dilution method; type: functional
Method in brief: (§3)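 Broth microdilution after CLSI M27-A3/M38-A2 with minor modifications. A single colony was grown overnight in YPD at 35 °C with shaking at 200 rpm. Cells were mixed 1:1 with compound (final 0.06-31.3 µg/mL, from DMSO stocks) and incubated 48 h at 35 °C.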

Candida albicans [21] = assay: Antifungal activity against itraconazole/fluconazole susceptible Candida albicans ATCC MYA-2876 assessed as fungal growth inhibition by double dilution method; type: functional; method in brief: as §3
Candida albicans [22] = assay: Antifungal activity against itraconazole/fluconazole resistant Candida albicans ATCC 90819 assessed as fungal growth inhibition by double dilution method; type: functional; method in brief: as §3
Candida albicans [23] = assay: Antifungal activity against itraconazole/fluconazole susceptible Candida albicans ATCC MYA-2310 assessed as fungal growth inhibition by double dilution method; type: functional; method in brief: as §3
Candida albicans [24] = assay: Antifungal activity against itraconazole/fluconazole resistant Candida albicans ATCC MYA-1237 assessed as fungal growth inhibition by double dilution method; type: functional; method in brief: as §3
Candida albicans [25] = assay: Antifungal activity against itraconazole/fluconazole resistant Candida albicans ATCC MYA-1003 assessed as fungal growth inhibition by double dilution method; type: functional; method in brief: as §3
Nakaseomyces glabratus [26] = assay: Antifungal activity against Candida glabrata ATCC 2001 assessed as fungal growth inhibition by double dilution method; type: functional; method in brief: as §2
Pichia kudriavzevii [27] = assay: Antifungal activity against Pichia kudriavzevii ATCC 6258 assessed as fungal growth inhibition by double dilution method; type: functional; method in brief: as §2
Nakaseomyces glabratus [28] = assay: Antifungal activity against Candida glabrata ATCC 22019 assessed as fungal growth inhibition by double dilution method; type: functional; method in brief: as §2
[Candida] auris [29] = Antifungal activity against Candida auris AR Bank # 0384 assessed as fungal growth inhibition by double dilution method; type: functional; details: Candidozyma auris; method in brief: as §2
[Candida] auris [30] = Antifungal activity against Candida auris AR Bank # 0390 assessed as fungal growth inhibition by double dilution method; type: functional; details: Candidozyma auris; method in brief: as §2
Cryptococcus neoformans = assay: Antifungal activity against Cryptococcus neoformans ATCC MYA-895 assessed as fungal growth inhibition by double dilution method; type: functional; method in brief: as §2
Aspergillus terreus = assay: Antifungal activity against Aspergillus terreus ATCC MYA-3633 assessed as fungal growth inhibition by double dilution method; type: functional
Aspergillus fumigatus [31] = assay: Antifungal activity against Aspergillus fumigatus NRRL 163 assessed as fungal growth inhibition by double dilution method; type: functional
Aspergillus flavus = assay: Antifungal activity against Aspergillus flavus ATCC MYA-3631 assessed as fungal growth inhibition by double dilution method; type: functional
Aspergillus nidulans = assay: Antifungal activity against Aspergillus nidulans ATCC 38163 assessed as fungal growth inhibition by double dilution method; type: functional
Aspergillus fumigatus [32] = assay: Antifungal activity against Aspergillus fumigatus NRRL 5109 assessed as fungal growth inhibition by double dilution method; type: functional
Aspergillus fumigatus [33] = assay: Antifungal activity against Aspergillus fumigatus NRRL 6113 assessed as fungal growth inhibition by double dilution method; type: functional

SMILES | MIC (Candida albicans [19]) | MIC (Candida albicans [20]) | MIC (Candida albicans [21]) | MIC (Candida albicans [22]) | MIC (Candida albicans [23]) | MIC (Candida albicans [24]) | MIC (Candida albicans [25]) | MIC (Nakaseomyces glabratus [26]) | MIC (Pichia kudriavzevii [27]) | MIC (Nakaseomyces glabratus [28]) | MIC ([Candida] auris [29]) | MIC ([Candida] auris [30]) | MIC (Cryptococcus neoformans) | MIC (Aspergillus terreus) | MIC (Aspergillus fumigatus [31]) | MIC (Aspergillus flavus) | MIC (Aspergillus nidulans) | MIC (Aspergillus fumigatus [32]) | MIC (Aspergillus fumigatus [33]) | also measured
C[C@@H](c1ncncc1F)[C@](O)(Cn1cncn1)c1ccc(F)cc1F [VORICONAZOLE] | – | – | – | – | – | – | – | – | – | – | – | – | – | – | – | – | – | – | – | Activity (J774.A1): Non-Toxic; Activity (HEK293): Non-Toxic
O=C(NNc1ccc(Cl)cc1)c1cnccn1 | – | – | – | – | – | – | – | – | – | – | – | – | – | – | – | – | – | – | – | MIC ([Candida] auris [1]): 7.8 µg/mL (≈ 31.4 µM); MIC ([Candida] auris [2]): 15.6 µg/mL (≈ 62.7 µM); MIC ([Candida] auris [3]): 3.9 µg/mL (≈ 15.7 µM); MIC ([Candida] auris [4]): 1.95 µg/mL (≈ 7.84 µM); MIC ([Candida] auris [5]): 31.3 µg/mL (≈ 126 µM); MIC ([Candida] auris [6]): 7.8 µg/mL (≈ 31.4 µM); MIC ([Candida] auris [7]): 15.6 µg/mL (≈ 62.7 µM); MIC ([Candida] auris [8]): 7.8 µg/mL (≈ 31.4 µM); MIC ([Candida] auris [9]): 7.8 µg/mL (≈ 31.4 µM); MIC ([Candida] auris [10]): 3.9 µg/mL (≈ 15.7 µM); MIC (Candida duobushaemulonii [11]): 1.95 µg/mL (≈ 7.84 µM); MIC (Candida duobushaemulonii [12]): 1.95 µg/mL (≈ 7.84 µM); MIC ([Candida] haemuloni [13]): 1.95 µg/mL (≈ 7.84 µM); MIC (Candida duobushaemulonii [14]): 1.95 µg/mL (≈ 7.84 µM); MIC ([Candida] haemuloni [15]): 3.9 µg/mL (≈ 15.7 µM); MIC (Kodamaea ohmeri): 1.95 µg/mL (≈ 7.84 µM); MIC (Pichia kudriavzevii [16]): 3.9 µg/mL (≈ 15.7 µM); MIC (Clavispora lusitaniae): 3.9 µg/mL (≈ 15.7 µM); MIC (Saccharomyces cerevisiae [17]): 3.9 µg/mL (≈ 15.7 µM); MIC (Saccharomyces cerevisiae [18]): 3.9 µg/mL (≈ 15.7 µM)
O=C(NNc1ccc(F)cc1)c1nc(F)ccc1F | 0.24 µg/mL (≈ 0.898 µM) | 0.98 µg/mL (≈ 3.67 µM) | 0.98 µg/mL (≈ 3.67 µM) | 0.98 µg/mL (≈ 3.67 µM) | 0.98 µg/mL (≈ 3.67 µM) | 0.98 µg/mL (≈ 3.67 µM) | 0.49 µg/mL (≈ 1.83 µM) | 15.6 µg/mL (≈ 58.4 µM) | 0.24 µg/mL (≈ 0.898 µM) | 7.8 µg/mL (≈ 29.2 µM) | 1.95 µg/mL (≈ 7.3 µM) | 0.98 µg/mL (≈ 3.67 µM) | 0.49 µg/mL (≈ 1.83 µM) | 1.95 µg/mL (≈ 7.3 µM) | 31.3 µg/mL (≈ 117 µM) | 7.8 µg/mL (≈ 29.2 µM) | 0.49 µg/mL (≈ 1.83 µM) | 15.6 µg/mL (≈ 58.4 µM) | > 31.3 µg/mL | –
COc1ccc(NNC(=O)c2ccc(F)cc2F)cc1 | 0.98 µg/mL (≈ 3.52 µM) | 1.95 µg/mL (≈ 7.01 µM) | 1.95 µg/mL (≈ 7.01 µM) | 1.95 µg/mL (≈ 7.01 µM) | 1.95 µg/mL (≈ 7.01 µM) | 1.95 µg/mL (≈ 7.01 µM) | 1.95 µg/mL (≈ 7.01 µM) | 3.9 µg/mL (≈ 14 µM) | 0.98 µg/mL (≈ 3.52 µM) | 7.8 µg/mL (≈ 28 µM) | 1.95 µg/mL (≈ 7.01 µM) | 1.95 µg/mL (≈ 7.01 µM) | 0.98 µg/mL (≈ 3.52 µM) | 31.3 µg/mL (≈ 112 µM) | > 31.3 µg/mL | > 31.3 µg/mL | 1.95 µg/mL (≈ 7.01 µM) | > 31.3 µg/mL | > 31.3 µg/mL | –
